Laboratory results published in ChEMBL document CHEMBL1949570, “Quinoline- and isoquinoline-sulfonamide derivatives of LCAP as potent CNS multi-receptor-5-HT1A/5-HT2A/5-HT7 and D2/D3/D4-agents: the synthesis and pharmacological evaluation” (Bioorg Med Chem, 2012).
Activity calls are given as the source filed them. No cut-off for these calls is given here.

Assays:
[1] = target: 5-hydroxytryptamine receptor 2A (Rattus norvegicus, UniProt P14842); experiment: Displacement of [3H]Ketanserin from rat cortex 5-HT2A receptor by liquid scintillation counter
Summary of the method: (§1)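 Competition binding. 5-HT1A: rat hippocampus, [3H]-8-OH-DPAT. 5-HT2A: rat cortex, [3H]-ketanserin. D2: rat striatum, [3H]-spiperone. 5-HT6: human receptor stably in HEK293, [3H]-LSD. 5-HT7: human receptor stably in HEK293, [3H]-5-CT. Vacuum filtration on GF/B filters, ice-cold washes, scintillation counting.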

[2] = target: T1, D(4) dopamine receptor (Homo sapiens) (UniProt P21917); experiment: Displacement of [3H]-methylspiperone from human cloned dopamine D4 receptor expressed in HEK293 cells at 10 '-7 M by liquid scintillation counter; format: cell-based
T1 sequence (whole entry): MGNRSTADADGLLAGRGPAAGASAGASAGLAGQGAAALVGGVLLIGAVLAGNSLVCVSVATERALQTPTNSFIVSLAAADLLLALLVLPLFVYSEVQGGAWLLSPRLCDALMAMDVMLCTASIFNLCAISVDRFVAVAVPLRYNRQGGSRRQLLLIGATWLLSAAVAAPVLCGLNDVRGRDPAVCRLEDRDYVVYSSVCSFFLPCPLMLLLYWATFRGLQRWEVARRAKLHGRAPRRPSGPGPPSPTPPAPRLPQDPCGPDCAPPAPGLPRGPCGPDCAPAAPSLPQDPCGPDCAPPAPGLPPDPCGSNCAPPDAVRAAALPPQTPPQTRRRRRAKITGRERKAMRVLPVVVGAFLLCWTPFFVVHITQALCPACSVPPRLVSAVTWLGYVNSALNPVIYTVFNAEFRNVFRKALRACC

[3] = target: D(3) dopamine receptor (Homo sapiens) (UniProt P35462); experiment: Displacement of [3H]-methylspiperone from human cloned dopamine D3 receptor expressed in HEK293 cells at 10 '-7 M by liquid scintillation counter; format: cell-based
[4] = target: D(3) dopamine receptor (Homo sapiens) (UniProt P35462); experiment: Displacement of [3H]-methylspiperone from human cloned dopamine D3 receptor expressed in HEK293 cells at 10 '-6 M by liquid scintillation counter; format: cell-based
[5] = target: T2, 5-hydroxytryptamine receptor 1A (Rattus norvegicus, UniProt P19327); experiment: Displacement of [3H]8-OH-DPAT from rat hippocampus 5-HT1A receptor by liquid scintillation counter; format: tissue-based; summary of the method: as §1
T2 sequence (P19327 whole entry): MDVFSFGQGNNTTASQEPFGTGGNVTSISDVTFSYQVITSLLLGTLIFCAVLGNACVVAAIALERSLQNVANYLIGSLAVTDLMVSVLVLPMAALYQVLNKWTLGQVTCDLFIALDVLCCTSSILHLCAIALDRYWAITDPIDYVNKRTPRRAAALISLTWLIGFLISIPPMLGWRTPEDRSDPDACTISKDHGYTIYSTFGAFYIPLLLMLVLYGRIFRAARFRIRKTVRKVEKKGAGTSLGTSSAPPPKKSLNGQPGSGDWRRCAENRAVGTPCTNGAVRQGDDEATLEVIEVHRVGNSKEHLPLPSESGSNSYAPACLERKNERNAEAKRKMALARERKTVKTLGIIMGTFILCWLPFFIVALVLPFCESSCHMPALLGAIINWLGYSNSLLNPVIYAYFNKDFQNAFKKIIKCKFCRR

[6] = target: 5-hydroxytryptamine receptor 6 (Homo sapiens, UniProt P50406); experiment: Displacement of [3H]-LSD from human full length cloned 5HT6 receptor expressed in human HEK293 cells by liquid scintillation counter; format: cell-based; summary of the method: as §1
[7] = target: 5-hydroxytryptamine receptor 7 (Homo sapiens, UniProt P34969); experiment: Displacement of [3H]5-CT form human cloned 5HT7 receptor expressed in human HEK293 cells by liquid scintillation counter; format: cell-based; summary of the method: as §1
Mus musculus [8] = experiment: Antidepressant activity in Swiss albino mouse assessed as reduction in immobility time at 20 mg/kg measured for 4 mins by forced swim test; format: functional; parameters: scale not given: the % may be the effect or the level left
Summary of the method: (§2)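 Porsolt forced swim in male Swiss albino mice. Drugs ip (10 ml/kg; 1% Tween 80 suspension, imipramine in water) 30 min before. Cylinder 25 cm high, 10 cm diameter, 6 cm water at 23–25 °C, 6 min session; immobility scored over final 4 min. 5–10 mice/dose; one-way ANOVA with Bonferroni.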

Mus musculus [9] = experiment: Antidepressant activity in Swiss albino mouse assessed as reduction in immobility time at 10 mg/kg measured for 4 mins by forced swim test; format: functional; parameters: scale not given: the % may be the effect or the level left; summary of the method: as §2
[10] = Selectivity ratio of compound Ki for rat hippocampus 5-HT1A receptor to human 5HT7 receptor; format: tissue-based
Summary of the method: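 Ratio of Ki values from competition binding: rat hippocampus 5-HT1A with [3H]-8-OH-DPAT versus human 5-HT7 in HEK293 with [3H]-5-CT; Ki by Cheng–Prusoff from 7–9 concentrations in triplicate.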

Rattus norvegicus [11] = experiment: Anxiolytic activity in Wistar rat assessed as increase in time spent in open arms at 1.25 mg/kg after 5 mins by plus-maze test (reference value: 13 +/- 2.3 %); format: functional
Rattus norvegicus [12] = experiment: Anxiolytic activity in Wistar rat assessed as increase in time spent in open arms at 5 mg/kg after 5 mins by plus-maze test (reference value: 13 +/- 2.3 %); format: functional
Rattus norvegicus [13] = experiment: Anxiolytic activity in Wistar rat assessed as increase in open arm entries at 2.5 mg/kg after 5 mins by plus-maze test (reference value: 26.3 +/- 2.1 %); format: functional
Rattus norvegicus [14] = experiment: Anxiolytic activity in Wistar rat assessed as increase in open arm entries at 1.25 mg/kg after 5 mins by plus-maze test (reference value: 26.3 +/- 2.1 %); format: functional
Rattus norvegicus [15] = experiment: Anxiolytic activity in Wistar rat assessed as increase in time spent in open arms at 2.5 mg/kg after 5 mins by plus-maze test (reference value: 13 +/- 2.3 %); format: functional
Rattus norvegicus [16] = experiment: Anxiolytic activity in Wistar rat assessed as increase in open arm entries at 5 mg/kg after 5 mins by plus-maze test (reference value: 26.3 +/- 2.1 %); format: functional
Mus musculus [17] = experiment: […] activity in ip dosed Swiss albino mouse assessed as inhibition of DOI-induced head twitches administered 20 mins before DOI challenge measured for 20 mins; format: functional; settings: for ED50: read-out: ID50 (the source's name)
Mus musculus [18] = experiment: […] activity in Swiss albino mouse assessed as inhibition of apomorphine-induced climbing behavior administered 10 mins before apomorphine challenge measured for 2 mins; format: functional
Summary of the method: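 Male Swiss albino mice; compounds ip in 1% Tween 80 suspension, 10 min before apomorphine 3 mg/kg. Climbing time (2–4 paws on bar wall) recorded for 2 min starting 20 min after apomorphine.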

[19] = target: T1, D(4) dopamine receptor (Homo sapiens); experiment: Displacement of [3H]-methylspiperone from human cloned dopamine D4 receptor expressed in HEK293 cells at 10 '-6 M by liquid scintillation counter; format: cell-based
D(2) dopamine receptor = D(2) dopamine receptor (Rattus norvegicus, UniProt P61169); experiment: Displacement of [3H]-spiperone from rat striatum dopamine D2 receptor by liquid scintillation counter; summary of the method: as §1
Mus musculus [20] = experiment: Antidepressant activity in mouse assessed as spontaneous locomotor activity 10 to 30 mg/kg; format: functional, organism-based
Summary of the method: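 Swiss albino mice given the forced swim doses ip 30 min before; placed individually in cages and channel crossings counted from 2 to 6 min with a multichannel activity monitor, matching the swim test observation period.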

Mus musculus [21] = species: Mus musculus; experiment: Antipsychotic activity in CD1 mouse assessed as inhibition of MK-801-induced hyperactivity measuring number of crossings measured every 5 mins for 1 hr; format: functional, organism-based
Summary of the method: (§3)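 Male CD-1 mice, one per cage, habituated 30 min; photobeam crossings (ambulation) then counted over 1 h, logged every 5 min. Drugs suspended in 1% aqueous Tween 80 and given ip at 10 ml/kg, 30 min before test. For hyperactivity, MK-801 (0.2 mg/kg, in distilled water) was given ip 15 min before test. 5–10 mice/dose; mean ± SEM, one-way ANOVA with Bonferroni test.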

Mus musculus [22] = experiment: Antipsychotic activity in CD1 mouse assessed as reduction in spontaneous locomotor activity measuring number of crossings at 0.5 to 1 mg/kg every 5 mins for 1 hr; format: functional, organism-based
Summary of the method: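 Male CD-1 mice; compound or reference ip 30 min before test plus vehicle. After 30 min habituation in individual cages, crossings counted over 1 h, recorded every 5 min; mean ± SEM; one-way ANOVA, Bonferroni.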

Mus musculus [23] = experiment: Antipsychotic activity in CD1 mouse assessed as reduction in spontaneous locomotor activity measuring number of crossings at 1.25 to 5 mg/kg every 5 mins for 1 hr; format: functional, organism-based; summary of the method: as §3

Chain of 5-hydroxytryptamine receptor 6 (P50406 whole entry): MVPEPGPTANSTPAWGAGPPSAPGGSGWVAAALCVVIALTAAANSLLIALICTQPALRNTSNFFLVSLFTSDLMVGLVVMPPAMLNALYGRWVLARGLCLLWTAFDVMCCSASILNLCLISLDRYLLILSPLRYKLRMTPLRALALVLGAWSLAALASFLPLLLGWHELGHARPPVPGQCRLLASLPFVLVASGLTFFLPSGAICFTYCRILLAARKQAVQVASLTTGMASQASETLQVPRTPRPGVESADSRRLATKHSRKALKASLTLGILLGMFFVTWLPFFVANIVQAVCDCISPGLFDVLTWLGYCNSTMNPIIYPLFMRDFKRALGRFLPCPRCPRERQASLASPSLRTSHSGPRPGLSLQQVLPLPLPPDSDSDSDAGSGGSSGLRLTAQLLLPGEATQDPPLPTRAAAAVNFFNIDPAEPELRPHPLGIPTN
Chain of 5-hydroxytryptamine receptor 7 (P34969 whole entry): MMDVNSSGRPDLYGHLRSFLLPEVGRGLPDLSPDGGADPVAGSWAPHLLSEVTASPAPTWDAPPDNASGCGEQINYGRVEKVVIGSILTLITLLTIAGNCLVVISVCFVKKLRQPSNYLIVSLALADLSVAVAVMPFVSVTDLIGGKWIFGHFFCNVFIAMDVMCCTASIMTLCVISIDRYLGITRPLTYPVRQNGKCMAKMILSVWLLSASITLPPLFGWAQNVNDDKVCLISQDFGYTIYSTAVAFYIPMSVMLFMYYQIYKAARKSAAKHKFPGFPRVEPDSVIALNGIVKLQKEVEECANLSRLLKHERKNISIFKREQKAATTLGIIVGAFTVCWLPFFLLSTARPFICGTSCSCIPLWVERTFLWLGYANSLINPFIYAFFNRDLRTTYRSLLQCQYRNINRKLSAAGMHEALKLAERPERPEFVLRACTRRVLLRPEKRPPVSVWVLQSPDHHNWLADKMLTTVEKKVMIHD
Chain of 5-hydroxytryptamine receptor 2A (P14842 whole entry): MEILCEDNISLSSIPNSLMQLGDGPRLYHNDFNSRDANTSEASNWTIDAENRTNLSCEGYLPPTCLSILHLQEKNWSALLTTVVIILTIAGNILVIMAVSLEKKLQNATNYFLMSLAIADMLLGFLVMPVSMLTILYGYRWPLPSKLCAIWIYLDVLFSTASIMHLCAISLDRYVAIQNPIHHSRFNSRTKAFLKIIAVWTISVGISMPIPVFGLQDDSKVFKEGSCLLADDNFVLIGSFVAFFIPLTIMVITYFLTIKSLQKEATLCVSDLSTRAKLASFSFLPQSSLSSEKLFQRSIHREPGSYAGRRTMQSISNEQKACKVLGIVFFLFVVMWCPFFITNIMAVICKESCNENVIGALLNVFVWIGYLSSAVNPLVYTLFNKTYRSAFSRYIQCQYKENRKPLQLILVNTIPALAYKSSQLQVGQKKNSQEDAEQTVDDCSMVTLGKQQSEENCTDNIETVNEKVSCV
Chain of D(3) dopamine receptor (Homo sapiens) (P35462 whole entry): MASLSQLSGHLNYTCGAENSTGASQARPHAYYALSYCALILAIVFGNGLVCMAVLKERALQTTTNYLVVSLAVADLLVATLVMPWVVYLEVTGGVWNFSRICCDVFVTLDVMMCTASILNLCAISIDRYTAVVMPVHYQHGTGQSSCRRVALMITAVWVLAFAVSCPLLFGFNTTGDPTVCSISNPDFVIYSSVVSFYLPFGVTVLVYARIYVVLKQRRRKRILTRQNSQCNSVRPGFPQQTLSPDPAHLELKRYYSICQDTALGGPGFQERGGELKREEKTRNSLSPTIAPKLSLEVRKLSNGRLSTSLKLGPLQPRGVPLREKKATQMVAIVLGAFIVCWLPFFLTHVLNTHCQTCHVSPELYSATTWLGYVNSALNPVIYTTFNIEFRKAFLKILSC
Chain of D(2) dopamine receptor (P61169 whole entry): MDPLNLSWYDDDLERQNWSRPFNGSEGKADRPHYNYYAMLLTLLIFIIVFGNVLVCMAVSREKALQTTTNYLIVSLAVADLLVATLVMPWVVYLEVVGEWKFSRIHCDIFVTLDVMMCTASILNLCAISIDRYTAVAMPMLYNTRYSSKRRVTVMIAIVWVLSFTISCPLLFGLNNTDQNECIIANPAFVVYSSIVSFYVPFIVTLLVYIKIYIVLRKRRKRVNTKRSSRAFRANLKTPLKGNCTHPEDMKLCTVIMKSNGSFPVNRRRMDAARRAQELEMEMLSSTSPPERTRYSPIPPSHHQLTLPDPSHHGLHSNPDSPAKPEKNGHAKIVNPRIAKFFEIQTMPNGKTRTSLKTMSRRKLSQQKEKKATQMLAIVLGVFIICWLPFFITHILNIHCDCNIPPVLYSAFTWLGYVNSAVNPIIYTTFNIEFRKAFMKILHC

O=S(=O)(NCCCCN1CCN(c2cccc(Cl)c2)CC1)c1cnc2ccccc2c1
Ki [1]: 22 nM | inhibition [2]: 30% | inhibition [3]: 70% | inhibition [4]: 94%

O=S(=O)(c1ccc2cccnc2c1)N1CCC(CN2CCN(c3ccc(Cl)cc3)CC2)CC1
Ki [1]: 761 nM | Ki [5]: 338 nM

O=S(=O)(NCCCCCN1CCN(c2ccc(Cl)cc2)CC1)c1cnc2ccccc2c1
Ki [1]: 114 nM | Ki [5]: 5800 nM

O=S(=O)(NCCCCN1CCN(c2cccc(Cl)c2)CC1)c1cccc2cccnc12
Ki [1]: 152 nM | Ki [6]: 3760 nM | Ki [5]: 74 nM | Ki [7]: 25 nM

O=S(=O)(NCCCCN1CCN(c2ccc(Cl)cc2)CC1)c1cncc2ccccc12
Ki [1]: 211 nM | Ki [5]: 1000 nM

O=S(=O)(NCCCCN1CCN(c2ccc(Cl)cc2)CC1)c1ccc2cccnc2c1
Ki [1]: 63 nM | Ki [6]: 1730 nM | Ki [5]: 868 nM | Ki [7]: 381 nM

CN(C)CCCN1c2ccccc2CCc2ccccc21.Cl [IMIPRAMINE HYDROCHLORIDE]
Activity (Mus musculus [8]): 52% | Activity (Mus musculus [9]): 26.5%

O=S(=O)(NCCCCN1CCN(c2cccc(Cl)c2)CC1)c1cccc2ccccc12
Ratio Ki [10]: 10 | Ki [1]: 268 nM | Ki [6]: 127 nM | Ki [5]: 397 nM | Ki [7]: 36 nM

O=S(=O)(NCCCCN1CCN(c2ccc(Cl)cc2)CC1)c1ccc2ncccc2c1
Ki [1]: 44 nM | Ki [5]: 2030 nM

O=S(=O)(NCCCCN1CCN(c2cccc(Cl)c2)CC1)c1ccc2ncccc2c1
Ki [1]: 42 nM

CN1C(=O)CN=C(c2ccccc2)c2cc(Cl)ccc21 [DIAZEPAM]
Activity (Rattus norvegicus [11]): 29.7% | Activity (Rattus norvegicus [12]): 21.8% | Activity (Rattus norvegicus [13]): 46.6% | Activity (Rattus norvegicus [14]): 63.7% | Activity (Rattus norvegicus [15]): 28.5% | Activity (Rattus norvegicus [16]): 35.4%

Cl.O=S(=O)(c1cnc2ccccc2c1)N1CCC(CCN2CCN(c3ccc(Cl)cc3)CC2)CC1
inhibition (Mus musculus [17]): Dose-dependent effect | ED50 (Mus musculus [17]): 5.12 mg/kg | Ratio Ki [10]: 207 | Ki [1]: 31 nM | Ki [6]: 24800 nM | inhibition [2]: 63% | Ki [5]: 8300 nM | inhibition (Mus musculus [18]): Dose-dependent effect | ED50 (Mus musculus [18]; read-out: ID50 (the source's name)): 25 mg/kg | Ki [7]: 40 nM | inhibition [19]: 90% | Ki (D(2) dopamine receptor): 56 nM | inhibition [3]: 52% | Activity (Mus musculus [20]): inactive | inhibition [4]: 90%

O=S(=O)(NCCCCN1CCN(c2ccc(Cl)cc2)CC1)c1cnc2ccccc2c1
Ki [1]: 56 nM | inhibition [2]: 37% | Ki [5]: 771 nM | inhibition [19]: 78% | inhibition [3]: 46% | inhibition [4]: 82%

O=S(=O)(NCCCN1CCN(c2cccc(Cl)c2)CC1)c1cnc2ccccc2c1
Ki [1]: 206 nM

O=S(=O)(NCCCN1CCN(c2ccc(Cl)cc2)CC1)c1cncc2ccccc12
Ki [5]: 888 nM

O=C(CCCN1CCC(O)(c2ccc(Cl)cc2)CC1)c1ccc(F)cc1
inhibition (Mus musculus [21]): Dose-dependent effect | Activity (Mus musculus [22]): Active

O=S(=O)(NCCCCN1CCN(c2cccc(Cl)c2)CC1)c1ccc2ccccc2c1
Ki [1]: 22 nM | Ki [5]: 497 nM

O=C(c1ccc(F)cc1)C1CCN(CCn2c(=O)[nH]c3ccccc3c2=O)CC1 [KETANSERIN]
ED50 (Mus musculus [17]): 0.12 mg/kg

CN1CCN(C2=Nc3cc(Cl)ccc3Nc3ccccc32)CC1
Activity (Mus musculus [23]): Active | inhibition (Mus musculus [21]): Dose-dependent effect

O=S(=O)(c1cnc2ccccc2c1)N1CCC(CN2CCN(c3ccc(Cl)cc3)CC2)CC1
Ki [1]: 6000 nM | Ki [5]: 462 nM
